{"data": "Measured values from different studies", "target": "Inhibitor of nuclear factor kappa-B kinase subunit epsilon (IKBKE, Homo sapiens, UniProt Q14164)", "One construct used (Q14164 1-716)": "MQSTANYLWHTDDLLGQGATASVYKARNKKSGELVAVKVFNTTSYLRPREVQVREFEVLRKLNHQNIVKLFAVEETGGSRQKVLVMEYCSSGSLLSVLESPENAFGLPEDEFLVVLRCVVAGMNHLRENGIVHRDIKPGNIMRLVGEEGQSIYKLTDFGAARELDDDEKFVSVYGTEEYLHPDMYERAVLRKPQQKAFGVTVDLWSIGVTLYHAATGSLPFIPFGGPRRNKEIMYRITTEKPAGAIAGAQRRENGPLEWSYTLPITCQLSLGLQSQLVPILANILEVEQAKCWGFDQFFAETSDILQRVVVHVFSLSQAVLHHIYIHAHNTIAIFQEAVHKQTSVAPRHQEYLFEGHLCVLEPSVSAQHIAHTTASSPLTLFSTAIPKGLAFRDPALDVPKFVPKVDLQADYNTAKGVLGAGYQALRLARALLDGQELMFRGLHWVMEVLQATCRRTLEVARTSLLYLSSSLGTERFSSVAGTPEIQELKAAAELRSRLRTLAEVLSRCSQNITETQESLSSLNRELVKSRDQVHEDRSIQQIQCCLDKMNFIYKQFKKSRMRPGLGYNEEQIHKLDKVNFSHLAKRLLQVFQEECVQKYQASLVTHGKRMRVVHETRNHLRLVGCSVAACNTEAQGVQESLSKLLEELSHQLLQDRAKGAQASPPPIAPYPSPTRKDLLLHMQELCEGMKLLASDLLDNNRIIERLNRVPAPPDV", "note": "Each line is one published result; the experiments were not run side by side."}
{"SMILES": "CCCS(=O)(=O)Nc1ccc(F)c(C(=O)c2c[nH]c3ncc(-c4ccc(Cl)cc4)cc23)c1F", "assay": "enzyme activity, inhibitor", "conditions": "1 µM", "quantity": "inhibition", "result": "< 10%"}
{"SMILES": "COc1cc2ncnc(Nc3ccc(Oc4ccccc4)c(C)c3C)c2cc1OC", "assay": "enzyme activity, inhibitor", "conditions": "1 µM", "quantity": "inhibition", "result": "1%"}
{"SMILES": "COc1cc(/C=C/C(=O)CC(=O)/C=C/c2ccc(O)c(OC)c2)ccc1O", "assay": "enzyme activity, inhibitor", "conditions": "1 µM", "quantity": "activity vs control", "result": "72%"}
{"SMILES": "COc1ccc(COc2ccc(Cc3cnc(N)nc3N)cc2OC)cc1", "assay": "cell-free assay", "conditions": "0.5 µM", "quantity": "remaining signal", "result": "96.7%"}
{"SMILES": "C[C@H](c1cccc(C#N)c1)n1cc(Cl)cc(C(N)=O)c1=N", "assay": "cell-free assay, competition with immobilised ligand", "conditions": "1 µM", "quantity": "remaining binding", "result": "82%"}
{"SMILES": "Cc1nn(CC(F)(F)F)cc1Nc1nccc(NCCCNC(=O)C2CCC2)n1", "assay": "enzyme activity, inhibitor, radiometric", "conditions": "1 µM", "quantity": "remaining activity", "result": "63%"}
{"SMILES": "C[C@H](NC(=O)c1cnc2n1[C@](C)(Cc1ccc(C#N)cc1)C(=O)N2c1cc(Cl)c(F)c(Cl)c1)C(=O)NC1(c2ccccn2)CC1", "assay": "cell-free assay, competition with immobilised ligand", "conditions": "1 µM", "quantity": "remaining binding", "result": "89%"}
{"SMILES": "Cc1nn(CC(F)(F)F)cc1Nc1ncc(Br)c(NCc2ccc(S(N)(=O)=O)cc2)n1", "assay": "enzyme activity, inhibitor, radiometric", "conditions": "1 µM", "quantity": "remaining activity", "result": "23%"}
{"SMILES": "Cc1cc(NC(=O)c2cccc3cc(-c4cccc5[nH]nc(N)c45)ccc23)ccc1F", "assay": "enzyme activity, inhibitor", "conditions": "0.1 µM", "quantity": "activity vs control", "result": "111%"}
{"SMILES": "NS(=O)(=O)c1ccc(CNc2nc(Nc3cccc(NC(=O)N4CCCC4)c3)ncc2C2CC2)cc1", "assay": "enzyme activity, inhibitor, radiometric", "conditions": "1 µM", "quantity": "remaining activity", "result": "52%"}
{"SMILES": "Nc1c(C(=O)NCc2ccc(C(=O)NCCCC3CCCCC3)cc2)cnn1-c1ccccc1", "assay": "cell-free assay, competition with immobilised ligand", "conditions": "0.1 µM", "quantity": "remaining binding", "result": "100%"}
{"SMILES": "CCN(CC)CCNC(=O)c1c(C)[nH]c(/C=C2\\C(=O)Nc3ccc(F)cc32)c1C", "assay": "cell-free assay", "conditions": "0.5 µM", "quantity": "remaining signal", "result": "45.6%"}
{"SMILES": "O=c1nc(-c2ccccn2)sc2ccccc12", "assay": "binding, competition with immobilised ligand", "conditions": "1 µM", "quantity": "remaining binding", "result": "100%"}
{"SMILES": "NS(=O)(=O)c1ccc(CNc2ccnc(Nc3cccc(NC(=O)N4CCCC4)c3)n2)cc1", "assay": "enzyme activity, inhibitor, radiometric", "conditions": "1 µM", "quantity": "remaining activity", "result": "79%"}
{"SMILES": "Cc1c[nH]c2nccc(Oc3c(F)cc(Nc4cc(Cl)nc(N)n4)cc3F)c12", "assay": "cell-free assay, competition with immobilised ligand", "conditions": "0.1 µM", "quantity": "remaining binding", "result": "93%"}
{"SMILES": "O=C(NCCCNc1ccnc(Nc2cccc(NC(=O)N3CCCC3)c2)n1)C1CCC1", "assay": "enzyme activity, inhibitor, radiometric", "conditions": "1 µM", "quantity": "remaining activity", "result": "33%"}
{"SMILES": "COc1cc(-c2cn(C3CCc4c(F)cccc4N(CC(F)(F)F)C3=O)nn2)ccc1-n1cnc(C)c1 (stereo not shown)", "assay": "cell-free assay, competition with immobilised ligand", "conditions": "1 µM", "quantity": "remaining binding", "result": "100%"}
{"SMILES": "Cc1nn(CC(F)(F)F)cc1Nc1ncc(Br)c(NCCCNC(=O)C2CCC2)n1", "assay": "enzyme activity, inhibitor, radiometric", "conditions": "1 µM", "quantity": "remaining activity", "result": "1%"}
{"SMILES": "CN1CCN(c2ccc3nc(-c4c(N)c5c(F)cccc5[nH]c4=O)[nH]c3c2)CC1", "assay": "enzyme activity, inhibitor", "conditions": "0.5 µM", "quantity": "activity vs control", "result": "42.9%"}
{"SMILES": "CCC(=O)N[C@H]1CC[C@@H](C(=O)N(C)c2ccc(-c3nc4ccccc4o3)cc2)C1", "assay": "cell-free assay, competition with immobilised ligand", "conditions": "1 µM", "quantity": "remaining binding", "result": "52%"}
{"SMILES": "O=C1c2ccccc2-c2n[nH]c3cccc1c23", "assay": "enzyme activity, inhibitor", "conditions": "0.5 µM", "quantity": "activity vs control", "result": "88.9%"}
{"SMILES": "O=C(Nc1cccc(Nc2ncc(Br)c(NCCc3cnc[nH]3)n2)c1)N1CCCC1", "assay": "enzyme activity, inhibitor, radiometric", "conditions": "1 µM", "quantity": "remaining activity", "result": "44%"}
